Assay results from ChEMBL document CHEMBL1128714, “Synthesis and anti-HIV activity of 1,1'-dideoxygossypol and related compounds” (J Med Chem, 1995).

Assays:
HeLa [1] = assay: Highest concentration at which no visible changes in cell morphology or monolayer adhesion was detected.; format: functional, Homo sapiens
HeLa [2] = assay: Compound was evaluated for the anti HIV activity in HT46c (HeLaT4+) cells as host cells for H9/HIV-IIIB strain of the HIV-1 virus; anti HIV activity masked by cytotoxicity; format: functional, cell-based, Homo sapiens
HeLa [3] = assay: Compound was evaluated for the anti HIV activity in HT46c (HeLaT4+) cells as host cells for H9/HIV-IIIB strain of the HIV-1 virus; format: functional, cell-based; details: Homo sapiens
How it was run: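 HT46c (HeLaT4+) cells were plated at 5×10^4 cells/well in RPMI 1640 with 10% FBS and attached overnight. They were infected with HIV-1 H9/HIV-IIIB at an input giving 100–200 foci/well in positive controls by day 3. Compound was tested at 0.01, 0.1, 1.0, 5.0 and 20 μM for 3 days at 37 °C, 5% CO2. Foci were counted by focal immunoassay on methanol-fixed monolayers, and EC50 was derived.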

SMILES	TC (HeLa [1])	EC50 (HeLa [2])	EC50 (HeLa [3])
Cc1ccc2c(C(=O)O)c(O)c(O)c(C(C)C)c2c1	>20 µM		
Cc1cc2c(C(C)C)c(O)c(O)c(C=O)c2cc1-c1cc2c(C=O)c(O)c(O)c(C(C)C)c2cc1C	>1 µM	anti HIV activity masked by cytotoxicity	
Cc1ccc2c(C=O)c(O)c(O)c(C(C)C)c2c1	>1 µM		20 µM
Cc1cc2c(C(C)C)c(O)c(O)c(C(=O)O)c2cc1-c1cc2c(C(=O)O)c(O)c(O)c(C(C)C)c2cc1C	>5 µM		0.7 µM
